# Bioassay records as filed in PubChem.
# In the library only some 6% were active in any assay of this set; here they are far more common.
# Ecoli WT expand: growth inhibitors of wild-type E. coli, primary screen, strain BW25113, expanded library, OD600 | actives 0.15% (n = 98,000) | growth inhibition, % at 100 µM | OD600 absorbance;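 active means growth inhibition above about 50% at one test dose, limit read from the data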;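 further: growth measured after 20 h incubation at 37 °C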
# EphB4 ephrin blk: EphB4-ephrin-B2 interaction antagonists, primary screen, biochemical, TNYL-RAW peptide probe, fluorescence polarization. inhibition, % at 7 µM. AID 720, 2007. EphB4 LBD / TNYL-RAW-Alexa532 peptide. actives 0.15% (n = 97,000);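 active means inhibition above the screen-wide mean inhibition plus 3 SD, cut at about 15% in these data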;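 further: 0% = DMSO wells and 100% = excess unlabeled TNYL-RAW peptide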
# Target sequence (P54760 whole entry, looked up, the tested form may be a part): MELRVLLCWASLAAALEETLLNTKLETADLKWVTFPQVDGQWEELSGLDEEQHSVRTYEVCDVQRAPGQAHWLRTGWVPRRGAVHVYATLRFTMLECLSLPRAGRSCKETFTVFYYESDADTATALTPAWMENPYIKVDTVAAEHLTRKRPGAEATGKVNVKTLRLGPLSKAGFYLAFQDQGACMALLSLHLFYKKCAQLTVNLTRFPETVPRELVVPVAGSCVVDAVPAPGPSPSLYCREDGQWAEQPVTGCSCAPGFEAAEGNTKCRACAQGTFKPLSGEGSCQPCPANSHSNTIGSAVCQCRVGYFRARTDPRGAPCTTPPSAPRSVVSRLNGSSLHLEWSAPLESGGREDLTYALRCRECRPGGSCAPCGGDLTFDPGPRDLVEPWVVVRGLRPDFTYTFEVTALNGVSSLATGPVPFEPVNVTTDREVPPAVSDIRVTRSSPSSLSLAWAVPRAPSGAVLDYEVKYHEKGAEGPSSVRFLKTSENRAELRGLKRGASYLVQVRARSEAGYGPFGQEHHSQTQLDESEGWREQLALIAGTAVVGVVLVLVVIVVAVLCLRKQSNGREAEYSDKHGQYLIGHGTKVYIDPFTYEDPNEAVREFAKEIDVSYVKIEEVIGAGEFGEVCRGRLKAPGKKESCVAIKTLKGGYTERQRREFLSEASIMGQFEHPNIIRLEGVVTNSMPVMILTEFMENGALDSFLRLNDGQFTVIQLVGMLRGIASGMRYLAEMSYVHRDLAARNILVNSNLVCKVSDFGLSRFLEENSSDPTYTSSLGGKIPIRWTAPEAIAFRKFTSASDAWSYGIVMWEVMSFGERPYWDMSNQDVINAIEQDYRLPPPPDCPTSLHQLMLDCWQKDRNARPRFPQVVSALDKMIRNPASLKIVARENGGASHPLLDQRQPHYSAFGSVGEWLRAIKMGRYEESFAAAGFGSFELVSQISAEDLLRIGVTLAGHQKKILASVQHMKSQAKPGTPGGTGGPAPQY
# tolC growth inh: growth inhibitors of E. coli tolC mutant, primary screen, strain BW25113 ΔtolC::kan, 384-well; OD615; growth inhibition, % at 10 µM (by protocol); actives 2.2% (n = 65,000); AID 573, 2007;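 active means growth inhibition at or above a cutoff equal to the mean over every tested compound plus 3 SD, cut at about 60% in these data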;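 further: growth measured after 20 h incubation at 37 °C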
#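 Test system: tolC-deleted E. coli BW25113 | Medium: LB with kanamycin 50 µg/mL | Compound dosing: Single concentration, 10 µM final per compound | Schedule: 37 °C, 20 h exposure | Measured by: OD at 615 nm | Evaluation: Percent growth inhibition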
# PostGolgi yeast: phenotypic screen on post-Golgi transport, primary screen | post-Golgi transport phenotypic cell assay | inhibition, % at 10 µM | actives 0.9% (n = 98,000);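 further: yeast cells grown in 1536-well plates; yeast grown about 18 h at 30C before absorbance read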
# PostGolgi ctrl: growth inhibition of yeast control strain, primary screen, counter-screen for post-Golgi transport modulator project | efflux-deficient yeast background strain, growth absorbance A615, 16 h | inhibition, % at 10 µM | actives 5% (n = 98,000)
# An asterisk follows results filed as active; · = not tested or not shown. Unless noted, no stated cut-off is given here; in the data, active means inhibition above about 30%; inactive means the rest.
SMILES,Ecoli WT expand,EphB4 ephrin blk,tolC growth inh,PostGolgi yeast,PostGolgi ctrl
CCOC(=O)c1cccc2c1-c1ccccc1/C2=N/O,3,2,100*,12,20
COc1cc(C(=O)Nc2nnc(-c3sccc3C)s2)cc(OC)c1OC,1,2,-16,0,36*
Cc1nc(CS(=O)(=O)c2ccc(Cl)cc2)cc(Sc2ccc(Cl)cc2)n1,1,2,·,-6,7
CCCNS(=O)(=O)c1ccc(OC)c(Cl)c1Cl,0,-6,·,10,4
COc1cccc(-c2nn(C)c3sc(C(=O)NCc4ccc(C)o4)cc23)c1,-16,·,36,11,19
Cc1cc(/C=C2/SC(=S)N(c3cccc(Cl)c3)C2=O)c(C)n1-c1cccnc1,·,2,·,·,·
COc1ccc(NC2c3ccccc3C(=O)N2c2cccnc2)cc1Cl (centres undefined),4,·,1,3,1
COc1ccc(-n2ncc3c(N4CCC(C)CC4)ncnc32)cc1,·,·,52,·,·
Cc1ccc(C(=O)Nc2onc(C)c2C#N)cc1,-11,1,·,-1,3
c1ccc(-c2nc(CSc3nnnn3-c3ccccc3)cs2)cc1,-7,-1,55,-13,49*
C=CCN(C(=O)CCC(=O)O)C1CC(=O)N(c2ccc(OC)cc2)C1=O (centres undefined),-4,-3,11,8,-5
Nc1nc(Cl)cc(N2CCC(c3cc(-c4ccc(Cl)cc4Cl)n[nH]3)CC2)n1,6,-1,·,43*,82*
COc1ccc(S(=O)(=O)N2CCCC(C(=O)NC3CCCCC3)C2)cc1 (centres undefined),1,3,9,-2,32*
CCc1ccc(C2=NN(c3ccc(S(N)(=O)=O)cc3)C(c3ccc(F)cc3)C2)cc1 (centres undefined),-11,0,·,18,91*
CCC(C)n1c(SCC(=O)Nc2cc(C)on2)nc2ccccc2c1=O (centres undefined),7,4,·,-6,2
Cc1cc(N2CCOCC2)n2nc(C)c(-c3ccccc3)c2n1,-10,-7,-17,-8,17
C=C(C)Cn1c(N2CCC(Cc3ccccc3)CC2)nc2c1c(=O)[nH]c(=O)n2C,-7,5,92*,12,54*
O=C1C2C3C=CC(C3)C2C(=O)N1CN(Cc1ccccc1)CN1C(=O)C2C3C=CC(C3)C2C1=O (centres undefined),-1,9,-15,-10,37*
Nc1nonc1C(=O)NCCNCc1ccccc1OCc1ccccc1F,0,-11,17,-4,31*
O=C(OCc1ccccc1Cl)c1cccnc1Cl,3,-2,·,9,9
COCCn1nnnc1C(c1ccc(C(F)(F)F)cc1)N1CCOCC1 (centres undefined),5,1,·,3,5
COc1ccc(S(=O)(=O)N2Cc3ccccc3CC2C(=O)Nc2nccs2)cc1 (centres undefined),-6,1,·,-4,36*
COc1ccc(S(=O)(=O)NCCSC(C)(C)C)c(Cl)c1Cl,5,-1,·,1,31*
COCCNC(=O)C(OC(=O)CC1Sc2ccccc2NC1=O)c1ccccc1 (centres undefined),·,-4,·,·,·
COc1cccc(C(=O)Nc2nnc(-c3ccc(Cl)cc3)o2)c1,·,·,100*,·,·
SMILES,Ecoli WT expand,EphB4 ephrin blk,tolC growth inh,PostGolgi yeast,PostGolgi ctrl
Cc1ccc(-c2csc3ncnc(SCC(=O)c4ccc5c(c4)OCCO5)c23)cc1,-15,3,·,4,2
COc1cccc(OCc2nc3ccccc3c(=O)n2N)c1,0,2,13,-22,31*
CC1=C(C#N)c2nc(N)c(C#N)c(C)c2/C1=C\c1ccccc1,·,·,74*,·,·
O=C(N/N=C1\CCCc2ccccc21)C(O)c1ccccc1 (centres undefined),3,7,·,1,-4
COc1cc(Cc2cnc(N)nc2N)cc(OC)c1OC,100*,-12,97*,-3,1
CCOC(=O)N1CCN(Cc2nc(N)nc(Nc3ccc(Oc4ccccc4)cc3)n2)CC1,-12,-1,28,11,-8
CC(C)N(Cc1ccccc1)S(=O)(=O)N(C)C,13,6,3,4,-2
Cc1ccc(Cn2c(=O)n(Cc3ccco3)c(=O)c3ccccc32)cc1,-2,·,-16,5,7
c1ccc(-c2nc(NCc3cccnc3)c3ccccc3n2)cc1,18,2,·,9,9
CCN1CCN(C(=O)Nc2ccccc2OC)CC1,·,-1,·,·,·
COC(=O)C(CC(=O)c1ccc(Br)cc1)n1ccnc1 (centres undefined),59*,-5,5,-5,-3
Cc1cccc(N2CCN(C(=O)c3cc4c(=O)n(C)c5ccccc5c4n3C)CC2C)c1 (centres undefined),-6,11,53,-2,37*
COc1cc(OC)nc(NC(=O)CSc2nnc(-c3ccccc3)n2C2CCCCC2)n1,·,-6,2,·,·
O=C1c2ccccc2C(=O)N1CCCCSc1nc2ccccc2o1,-17,-2,·,11,30*
CCOc1ccc(C2C(C(=O)c3cccs3)=C(O)C(=O)N2CCCn2ccnc2)cc1 (centres undefined),·,4,·,·,·
Cc1nc2cc(F)ccc2n1C1CCN(S(=O)(=O)c2ccccc2)CC1,-4,7,29,6,14
Cc1[nH]c2c(Br)cccc2c1[C@H]1[C@@H](CC#N)C1(C)C,5,0,·,-4,39*
CN1CC(c2ccccc2Cl)C2(COc3ccccc3C2=O)C12C(=O)Nc1ccccc12 (centres undefined),-8,5,·,2,46*
COCCn1c(=O)c2cc3c(=O)n(CCOC)c(=O)c3cc2c1=O,-3,-12,·,-3,3
CCOC(=O)c1cnc(SC)nc1Sc1cc(Cl)ccc1Cl,-14,-4,·,33*,16
O=C(COc1ccc(Br)cc1)Nc1ccc([N+](=O)[O-])cn1,2,4,·,21,0
Cc1ccc2oc3c(c(=O)c2c1)C(c1cccc(Br)c1)N(Cc1ccco1)C3=O (centres undefined),-4,-6,-14,-3,42*
Cc1ccc(-n2c(Cc3cccs3)nnc2SCC(=O)Nc2ccc(S(N)(=O)=O)cc2)cc1,-7,7,19,4,6
CCOC(=O)C(=O)Nc1nnc(CCc2ccccc2)s1,·,0,·,·,·
CCOC(=O)c1cn2c3c(c(F)c(F)cc3c1=O)SC(N1CCOCC1)=N2,·,-1,·,·,·
Cc1ccccc1Cn1ccc(NC(=O)c2cnn3c(C(F)(F)F)cc(-c4ccco4)nc23)n1,-10,4,22,-1,33*
O=C(C1CCC1)N1CCc2cc(S(=O)(=O)N3CCc4ccccc4C3)ccc21,·,11,34,·,·
O=C(CSCc1cccc(Cl)c1)N1CCN(Cc2ccc3c(c2)OCO3)CC1,-1,-11,·,48*,28
O=C(N1CCN(c2ccc(F)cc2)CC1)C12CC3CC(CC(C3)C1)C2,4,2,3,-4,2
Cc1cc2c(cc(C(=O)OCC(=O)NCc3cccs3)n2C(C)C)o1,-8,-2,75*,10,57*
